Screens: PubChem, Broad Institute
E-sel inducer: induces E-selectin expression in human endothelial cells | HUVEC E-selectin immunofluorescence imaging; normalized: neutral wells 0, TNF-alpha wells 100 | activation, % at 7.58 µM | 0.37% of 260,000 active | P16581;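 active = mean E-selectin-positive cell signal at least 10% of the positive control, reached in at least 60% of replicates, without over 20% cell loss; inconclusive = no rule given, readout overlaps actives, possibly toxicity-flagged; inactive = the rest, including those meeting only one limit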
Target sequence (P16581 whole entry, looked up): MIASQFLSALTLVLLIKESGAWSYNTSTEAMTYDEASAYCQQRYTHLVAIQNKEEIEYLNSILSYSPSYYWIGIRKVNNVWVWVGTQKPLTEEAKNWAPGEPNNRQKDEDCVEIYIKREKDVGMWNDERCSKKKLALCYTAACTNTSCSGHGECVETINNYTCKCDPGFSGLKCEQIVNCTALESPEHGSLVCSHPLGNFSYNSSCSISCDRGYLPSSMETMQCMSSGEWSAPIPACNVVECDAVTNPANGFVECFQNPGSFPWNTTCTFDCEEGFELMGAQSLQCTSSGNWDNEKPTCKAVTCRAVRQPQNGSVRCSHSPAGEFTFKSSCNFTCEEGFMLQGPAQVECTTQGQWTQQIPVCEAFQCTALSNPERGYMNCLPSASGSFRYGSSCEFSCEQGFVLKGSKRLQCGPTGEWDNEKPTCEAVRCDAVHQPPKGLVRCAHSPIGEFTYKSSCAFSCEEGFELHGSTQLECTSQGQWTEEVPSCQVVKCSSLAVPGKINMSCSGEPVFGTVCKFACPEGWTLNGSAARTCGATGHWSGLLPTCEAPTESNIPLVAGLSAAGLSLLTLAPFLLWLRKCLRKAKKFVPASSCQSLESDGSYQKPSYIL
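System: HUVEC, human umbilical vein endothelial cells; quantity: 3,000 cells/well; buffer or medium: EGM-2 medium, gelatin-coated wells; dosing: single-point compound dose; detection: immunofluorescence imaging; evaluation: % PE-positive cells; benchmarks: TNF-alpha, DMSO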
Statin myotox sup: suppressors of simvastatin-induced myotoxicity in C2C12 myotubes. 0.78% of 330,000 active. AID 602340. rescue of ATP level, % at 7.49 µM. ATP luminescence, 48 h; scaled: DMSO 0, geranylgeraniol control 100;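 active = mean ATP rescue above about 67%, or every replicate alone reaching that limit, limit read from the data, passing the limit was not always enough; inconclusive = no clear call, values can overlap the other calls; inactive = mean under the limit and some replicate under it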;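 also: myotubes were challenged with 10 µM simvastatin during compound exposure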
DENV2 CPE rescue: DENV2-induced cell death inhibition; DENV2-infected cells, cytopathic effect rescue, plate reader; CPE inhibition, % at 9.99 µM; 1.7% of 350,000 active; AID 651640; in the data active = CPE inhibition above about 20%, passing the limit was not always enough; inconclusive = no clear call, values can overlap the other calls; tested in BHK-21 cells;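 also: 0% = median of neutral control wells and 100% = median of positive control wells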
Starred values were filed as active, the others as inactive; ? = inconclusive; nt = no result shown. Only some compounds are listed: those with a hit (about 2.2% of all), similar ones and a draw of the others.

SMILES	E-sel inducer	Statin myotox sup	DENV2 CPE rescue
Cc1ccc(S(=O)(=O)Nc2ccc3c(c2)C(=O)N([C@H](C)CO)C[C@@H](C)[C@@H](CN(C)Cc2ccc(C(=O)O)cc2)OCCCC[C@@H](C)O3)cc1	nt	nt	4
COc1cccc(-c2ccc3c(c2)[C@@H]2[C@@H](CCN2C(=O)c2ccc(F)cc2)[C@H](CO)N3C)c1	-1	51	24*
O=C(NCc1ccccn1)C1CCC(=O)N(Cc2ccc(Cl)cc2)C1 (configuration not stated)	0	-3	10
COc1ccc(NC(=O)Nc2ccc3c(c2)C(=O)N([C@@H](C)CO)C[C@H](C)[C@@H](CN(C)Cc2ccc(-c4ccccc4)cc2)O3)cc1	1	-50	7
CN1c2ccc(Br)cc2[C@H]2[C@H](CCN2S(=O)(=O)c2ccccc2F)[C@H]1CO	0	45	-14
C[C@H]1CN([C@@H](C)CO)S(=O)(=O)c2ccc(C#CC3CC3)cc2O[C@H]1CN(C)C(=O)Nc1cc(F)ccc1F	-1	90*	nt
O=C(Nc1cccc(Cl)c1)N[C@@H]1CC[C@H](CCNC(=O)C2CCCCC2)O[C@@H]1CO	1	-1	5
O=C(c1cc2cc(Cl)cc(Cl)c2oc1=O)N1CCOCC1	nt	115*	nt
Cc1ccc2c(c1)c1c3n2CCN(C(=O)C2CC2)C3CCC1 (configuration not stated)	-1	-13	54*
C[C@H]1CN([C@@H](C)CO)C(=O)c2cc(-c3ccccc3)cnc2O[C@H]1CN(C)C(=O)Nc1ccccc1	-4	45	1
O=C(NCC(=O)N(Cc1cccs1)C(C(=O)NC1CCCCC1)c1cccnc1)c1ccco1 (configuration not stated)	nt	133*	nt
C/C=C(\C)CN1CCC(n2nccc2NC(=O)CCOc2ccccc2)CC1	nt	-3	-1
COc1cc(CCCN[C@H](CN)Cc2ccccc2)cc(OC)c1OC	0	-15	nt
Cc1noc(C)c1S(=O)(=O)Nc1ccc2c(c1)C(=O)N([C@@H](C)CO)C[C@@H](C)[C@@H](CN(C)Cc1ccc3c(c1)OCO3)O2	33*	51	32*
C[C@@H]1CCCCO[C@H](CN(C)C(=O)C2CCCCC2)[C@H](C)CN([C@@H](C)CO)C(=O)c2cc(NC(=O)Nc3ccccc3)ccc2O1	0	nt	-7
CC=Cc1ccc2n(c1=O)C[C@@H]1[C@@H](CO)[C@H](C(=O)NC3Cc4ccccc4C3)N(CC3CC3)[C@H]21 (mixture of isomers)	0	-2	75*
O=C(C[C@H]1CC[C@H](NC(=O)c2cccc(F)c2)[C@H](CO)O1)Nc1nccs1	0	3	6
CCN(C(=O)COC(=O)c1cc(=O)[nH]c2ccccc12)c1c(N)n(Cc2ccccc2)c(=O)[nH]c1=O	-2	3	65*
CCC(=O)N1Cc2cc(C(=O)N(C)C)nc(-c3cccc(-c4cncnc4)c3)c2[C@H]1CCO	0	-17	-4
Nc1ncc([N+](=O)[O-])c(Oc2ccccc2F)n1	1	nt	-5
O=C(Nc1ccccc1)N1CCCCN2[C@H](C1)[C@@H](c1ccc(Br)cc1)[C@@H]2CO	0	8	19
CO[C@H]1CN(C)C(=O)c2ccc(NC(=O)NC(C)C)cc2OC[C@@H](C)NC[C@@H]1C	0	8	4
C(/C=C/c1ccccn1)=C\c1ccccc1	nt	nt	6
C[C@@H]1CN([C@H](C)CO)C(=O)c2cccc(NS(=O)(=O)c3ccccc3)c2O[C@@H]1CN(C)Cc1ccc(C(F)(F)F)cc1	0	-27	-3
CCC1=C(CC2NCCc3ccccc32)CC2c3cc(OC)c(OC)cc3CCN2C1 (configuration not stated)	5	nt	12
SMILES	E-sel inducer	Statin myotox sup	DENV2 CPE rescue
CCn1cc([N+](=O)[O-])c(C(=O)N2N=C(c3ccc4ccccc4c3)CC2c2ccccc2O)n1 (configuration not stated)	nt	44	nt
CO[C@H]1CC[C@H]2CCOc3ccc(C#N)cc3C(=O)N(C)C[C@@H](C)C(=O)N(C)C[C@@H]1O2	0	-18	-2
Cc1ccc(-c2ccc([C@@H]3[C@H](CO)N4C(=O)CN(C(=O)Nc5ccc(F)cc5)C[C@@H]34)cc2)cc1	-1	nt	13
COc1cccc(S(=O)(=O)Nc2ccc3c(c2)[C@@H]2C[C@@H](CC(=O)O)O[C@H](CO)[C@@H]2O3)c1	1	-6	0
COc1ccc(C(=O)N2CC3(CC(c4cccc(NC(=O)COc5ccc(Cl)cc5)c4)=NO3)C[C@@H]2C(N)=O)cc1 (some centres not stated)	0	6	0
Cc1noc(C)c1S(=O)(=O)Nc1ccc2c(c1)CC(=O)N([C@@H](C)CO)C[C@H](C)[C@H](CN(C)Cc1ccc(C(=O)Nc3ccccc3N)cc1)O2	nt	nt	61*
C[C@H]1CN([C@@H](C)CO)C(=O)c2cc(NC(=O)NC3CCCCC3)ccc2O[C@H]1CN(C)Cc1ccncc1	0	6	25*
O=C(C[C@@H]1CC[C@H]2[C@@H](COC[C@H](O)CN2C(=O)c2ccccn2)O1)NC1CCC1	0	-12	-1
Cc1cccc(-c2ccc([C@H]3[C@@H](CO)N4CCCCN(C(=O)c5ccncc5)C[C@@H]34)cc2)c1	0	29	51*
COc1cccc(-c2ccc3c(c2)[C@@H]2[C@@H](CCN2C(=O)c2cccc(F)c2)[C@@H](CO)N3)c1	?	-28	28*
Cc1ccsc1C(=O)OCC(=O)NC1CCS(=O)(=O)C1 (configuration not stated)	3	nt	2
C[C@H](CO)N1C[C@H](C)[C@H](CN(C)Cc2ccc(F)cc2)OCc2ccccc2-c2ccccc2C1=O	0	-13	-5
COCCNC(=O)C[C@@H]1C=C[C@@H](NC(=O)NC2CCCC2)[C@@H](CO)O1	0	-4	16
O=C(NC1CCC1)[C@H]1[C@H](CO)[C@H]2Cn3c(ccc(-c4cccc(F)c4)c3=O)[C@@H]1N2Cc1cocn1	0	-89	0
CCn1c(CCCCc2n[nH]c(=S)n2CC)n[nH]c1=S	-2	nt	-3
CCCNC(=O)C[C@@H]1CC[C@H]2[C@@H](COc3ccc(NC(=O)CCC)cc3C(=O)N2C)O1	0	-10	1
CCNc1nc(OC)nc(SCC(N)=O)n1	nt	69*	nt
COc1cccc(-c2ccc3c(c2)O[C@@H](CN(C)C)[C@@H](C)CN([C@H](C)CO)S3(=O)=O)c1	0	-4	-6
Cc1cnc(NC(=O)C2CC(=O)N(c3ccc4c(c3)OCCO4)C2)s1 (configuration not stated)	0	nt	-6
O=C(c1ccc(Br)cc1)N1CCCC1	nt	94*	nt
Cc1cccc(-c2ccc([C@H]3[C@@H](CO)N4CCCCN(C(=O)c5ccc6c(c5)OCO6)C[C@@H]34)cc2)c1	-1	69*	-19
N=C1C=CC(=C(c2ccc(N)cc2)c2ccc(N)cc2)C=C1	39*	-126	-7
Clc1ccc(OCCn2ccnc2)c(Cl)c1	nt	-3	nt
O=C(Nc1cc(S(=O)(=O)N2CCOCC2)ccc1N1CCCC1)c1cc(=O)[nH]c2ccccc12	nt	nt	-4
